Laboratory results published in ChEMBL document CHEMBL3232782, “1,2,3,4,8,9,10,11-octahydrobenzo[j]phenanthridine-7,12-diones as new leads against Mycobacterium tuberculosis” (J Med Chem, 2014).
≈ marks a conversion by molar mass, not a printed value.

System: Mycobacterium tuberculosis variant bovis
Experiment: Antimycobacterial activity against Mycobacterium bovis AN5 expressing luciferase assessed as growth inhibition after 6 days by luminometry
Assay type: functional
Settings: AN5, 144 h
Outline: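 Strains carried pSMT1 luxAB reporter plasmid. DMSO stocks 10 mM, serially diluted in 7H9 + 10% FCS, triplicate wells. Filtered bacterial suspension at 50 000 RLU/mL. Luminescence read after 6 days using 1% n-decanal substrate. […] Growth temperatures: M.tb 37 °C; M. avium and M. bovis 39 °C.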

Question: `CC(C)(C)C1CCc2ncc3c(c2C1)C(=O)C1=C(C3=O)C2CCC1C2` (centres undefined) was tested. Which MIC did it give?
Answer: The MIC was 0.78 µM (≈ 0.262 µg/mL).

Question: With `CCOC(=O)C1CCc2ncc3c(c2C1)C(=O)C1=C(C3=O)C2CCC1C2` (centres undefined) as the molecule, how does the MIC read?
Answer: Its MIC is 0.09 µM (≈ 0.0316 µg/mL).

Question: For `CCOC(=O)C1CCc2ncc3c(c2C1)C(=O)C1=C(C3=O)C2CCC1CC2` (centres undefined), which MIC is on record?
Answer: Its MIC is 0.57 µM (≈ 0.208 µg/mL).

Question: Which MIC does the source give for `NNC(=O)c1ccncc1` [ISONIAZID] here?
Answer: Its MIC is 0.08 µM (≈ 0.011 µg/mL).
